Measured values taken from ChEMBL document CHEMBL1143542, “Structure-activity relationships of bivalent aminoglycosides and evaluation of their microbiological activities” (2005).
Converted amounts (≈) assume the structure as drawn.

Assays:
Escherichia coli = experiment: In vitro minimum inhibitory concentration against Escherichia coli ATCC 25922; assay type: functional
How it was run: (§1)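 Broth microdilution following CLSI M100-S12. Stocks were 10 mg/mL in water, diluted in Mueller–Hinton broth to a top level of 128, then serially 2-fold in plates. Bacteria in cation-adjusted Mueller–Hinton broth were mixed 1:1 with drug and incubated 16–20 h at 35 °C. MIC was the lowest concentration with no visible growth. Run in duplicate with no-antibiotic and no-inoculum (sterility) controls.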

Pseudomonas aeruginosa [1] = experiment: Minimum inhibitory concentration against Pseudomonas aeruginosa PAE_NUH23; assay type: functional; how it was run: as §1
Pseudomonas aeruginosa [2] = experiment: Minimum inhibitory concentration against Pseudomonas aeruginosa PAE_NUH04; assay type: functional; how it was run: as §1
Pseudomonas aeruginosa [3] = experiment: Minimum inhibitory concentration against Pseudomonas aeruginosa PAE_NUH06; assay type: functional; how it was run: as §1
Pseudomonas aeruginosa [4] = experiment: Minimum inhibitory concentration against Pseudomonas aeruginosa PAE_NUH24; assay type: functional; how it was run: as §1
Staphylococcus aureus [5] = experiment: In vitro minimum inhibitory concentration against Staphylococcus aureus MRSA 3359; assay type: functional; how it was run: as §1
Pseudomonas aeruginosa [6] = experiment: Minimum inhibitory concentration against Pseudomonas aeruginosa PAE_NUH03; assay type: functional; how it was run: as §1
Pseudomonas aeruginosa [7] = experiment: Minimum inhibitory concentration against Pseudomonas aeruginosa PAE_NUH18; assay type: functional; how it was run: as §1
Pseudomonas aeruginosa [8] = experiment: Minimum inhibitory concentration against Pseudomonas aeruginosa ATCC 27853; assay type: functional; how it was run: as §1
Pseudomonas aeruginosa [9] = experiment: Minimum inhibitory concentration against Pseudomonas aeruginosa PAE_NUH19; assay type: functional; how it was run: as §1
Pseudomonas aeruginosa [10] = experiment: Minimum inhibitory concentration against Pseudomonas aeruginosa PAE_NUH07; assay type: functional; how it was run: as §1
Pseudomonas aeruginosa [11] = experiment: Minimum inhibitory concentration against Pseudomonas aeruginosa PAE_NUH21; assay type: functional; how it was run: as §1
Pseudomonas aeruginosa [12] = experiment: Minimum inhibitory concentration against Pseudomonas aeruginosa PAE_NUH01; assay type: functional; how it was run: as §1
Pseudomonas aeruginosa [13] = experiment: Minimum inhibitory concentration against Pseudomonas aeruginosa PAE_NUH05; assay type: functional; how it was run: as §1
Pseudomonas aeruginosa [14] = experiment: Minimum inhibitory concentration against Pseudomonas aeruginosa PAE_NUH25; assay type: functional; how it was run: as §1
Staphylococcus aureus [15] = experiment: In vitro minimum inhibitory concentration against Staphylococcus aureus ATCC 29213; assay type: functional; how it was run: as §1
Pseudomonas aeruginosa [16] = experiment: In vitro minimum inhibitory concentration against Pseudomonas aeruginosa PAO-1; assay type: functional; how it was run: as §1
Enterococcus faecalis = experiment: In vitro minimum inhibitory concentration against Enterococcus faecalis 29212; assay type: functional; how it was run: as §1
Pseudomonas aeruginosa [17] = experiment: Minimum inhibitory concentration against Pseudomonas aeruginosa PAE_NUH20; assay type: functional; how it was run: as §1
Pseudomonas aeruginosa [18] = experiment: Minimum inhibitory concentration against Pseudomonas aeruginosa PAE_NUH02; assay type: functional; how it was run: as §1
Pseudomonas aeruginosa [19] = experiment: Minimum inhibitory concentration against Pseudomonas aeruginosa PAE_NUH22; assay type: functional; how it was run: as §1
Pseudomonas aeruginosa [20] = experiment: In vitro minimum inhibitory concentration against Pseudomonas aeruginosa ATCC 27853; assay type: functional; how it was run: as §1
Pseudomonas aeruginosa [21] = experiment: Minimum inhibitory concentration against Pseudomonas aeruginosa PAE_NUH17; assay type: functional; how it was run: as §1
Pseudomonas aeruginosa [22] = experiment: In vitro minimum inhibitory concentration against Pseudomonas aeruginosa PAO-1 Minimum inhibitory concentration against Pseudomonas aeruginosa PAO-1; assay type: functional; how it was run: as §1
Pseudomonas aeruginosa [23] = experiment: Susceptibility testing against Pseudomonas aeruginosa PAE_NUH06; S=Susceptible; assay type: functional, organism-based
How it was run: (§2)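 Disk diffusion susceptibility profiling against a panel of empirically used antipseudomonal antibiotics. Each strain was categorised as susceptible (S) or intermediate (I).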

Pseudomonas aeruginosa [24] = experiment: Susceptibility testing against Pseudomonas aeruginosa PAE_NUH22; S=Susceptible; assay type: functional, organism-based; how it was run: as §2
Pseudomonas aeruginosa [25] = experiment: Susceptibility testing against Pseudomonas aeruginosa PAE_NUH07; S=Susceptible; assay type: functional, organism-based; how it was run: as §2
Pseudomonas aeruginosa [26] = experiment: Susceptibility testing against Pseudomonas aeruginosa PAE_NUH04; S=Susceptible; assay type: functional, organism-based; how it was run: as §2
Pseudomonas aeruginosa [27] = experiment: Susceptibility testing against Pseudomonas aeruginosa PAE_NUH05; S=Susceptible; assay type: functional, organism-based; how it was run: as §2
Pseudomonas aeruginosa [28] = experiment: Susceptibility testing against Pseudomonas aeruginosa PAE_NUH25; S=Susceptible; assay type: functional, organism-based; how it was run: as §2
Pseudomonas aeruginosa [29] = experiment: Susceptibility testing against Pseudomonas aeruginosa PAE_NUH23; S=Susceptible; assay type: functional, organism-based; how it was run: as §2
Pseudomonas aeruginosa [30] = experiment: Susceptibility testing against Pseudomonas aeruginosa PAE_NUH19; S=Susceptible; assay type: functional, organism-based; how it was run: as §2
Pseudomonas aeruginosa [31] = experiment: Susceptibility testing against Pseudomonas aeruginosa PAE_NUH02; S=Susceptible; assay type: functional, organism-based; how it was run: as §2
Pseudomonas aeruginosa [32] = experiment: Susceptibility testing against Pseudomonas aeruginosa PAE_NUH01; S=Susceptible; assay type: functional, organism-based; how it was run: as §2
Pseudomonas aeruginosa [33] = experiment: Susceptibility testing against Pseudomonas aeruginosa PAE_NUH24; S=Susceptible; assay type: functional, organism-based; how it was run: as §2
Pseudomonas aeruginosa [34] = experiment: Susceptibility testing against Pseudomonas aeruginosa PAE_NUH17; S=Susceptible; assay type: functional, organism-based; how it was run: as §2
Pseudomonas aeruginosa [35] = experiment: Susceptibility testing against Pseudomonas aeruginosa PAE_NUH20; S=Susceptible; assay type: functional, organism-based; how it was run: as §2
Pseudomonas aeruginosa [36] = experiment: Susceptibility testing against Pseudomonas aeruginosa ATCC 27853; S=Susceptible; assay type: functional, organism-based; how it was run: as §2
Pseudomonas aeruginosa [37] = experiment: Susceptibility testing against Pseudomonas aeruginosa PAE_NUH21; S=Susceptible; assay type: functional, organism-based; how it was run: as §2
Pseudomonas aeruginosa [38] = experiment: Susceptibility testing against Pseudomonas aeruginosa PAE_NUH03; S=Susceptible; assay type: functional, organism-based; how it was run: as §2
Pseudomonas aeruginosa [39] = experiment: Susceptibility testing against Pseudomonas aeruginosa PAE_NUH18; S=Susceptible; assay type: functional, organism-based; how it was run: as §2

Row | MIC (Escherichia coli) [µg/mL] | MIC (Pseudomonas aeruginosa [1]) [µg/mL] | MIC (Pseudomonas aeruginosa [2]) [µg/mL] | MIC (Pseudomonas aeruginosa [3]) [µg/mL] | MIC (Pseudomonas aeruginosa [4]) [µg/mL] | MIC (Staphylococcus aureus [5]) [µg/mL] | MIC (Pseudomonas aeruginosa [6]) [µg/mL] | MIC (Pseudomonas aeruginosa [7]) [µg/mL] | MIC (Pseudomonas aeruginosa [8]) [µg/mL] | MIC (Pseudomonas aeruginosa [9]) [µg/mL] | MIC (Pseudomonas aeruginosa [10]) [µg/mL] | MIC (Pseudomonas aeruginosa [11]) [µg/mL] | MIC (Pseudomonas aeruginosa [12]) [µg/mL] | MIC (Pseudomonas aeruginosa [13]) [µg/mL] | MIC (Pseudomonas aeruginosa [14]) [µg/mL] | MIC (Staphylococcus aureus [15]) [µg/mL] | MIC (Enterococcus faecalis) [µg/mL] | MIC (Pseudomonas aeruginosa [17]) [µg/mL] | MIC (Pseudomonas aeruginosa [18]) [µg/mL] | MIC (Pseudomonas aeruginosa [19]) [µg/mL] | Structure (SMILES) | also measured
1 | 4 (≈ 4.58 µM) | > 32 | 6.3 (≈ 7.22 µM) | 12.5 (≈ 14.3 µM) | 32 (≈ 36.7 µM) | 16 (≈ 18.3 µM) | 6.3 (≈ 7.22 µM) | 16 (≈ 18.3 µM) | 8 (≈ 9.16 µM) | 16 (≈ 18.3 µM) | 6.3 (≈ 7.22 µM) | 16 (≈ 18.3 µM) | 12.5 (≈ 14.3 µM) | 6.3 (≈ 7.22 µM) | 8 (≈ 9.16 µM) | 1 (≈ 1.15 µM) | > 50 | 16 (≈ 18.3 µM) | 6.3 (≈ 7.22 µM) | 8 (≈ 9.16 µM) | CN(CCCCN(C)C[C@@H](O)CO[C@@H]1[C@@H](O)[C@H](N)C[C@H](N)[C@H]1O[C@H]1O[C@H](CN)[C@@H](O)[C@H](O)[C@H]1N)C[C@@H](O)CO[C@@H]1[C@@H](O)[C@H](N)C[C@H](N)[C@H]1O[C@H]1O[C@H](CN)[C@@H](O)[C@H](O)[C@H]1N | MIC (Pseudomonas aeruginosa [16]): 8 µg/mL (≈ 9.16 µM); MIC (Pseudomonas aeruginosa [20]): 8 µg/mL (≈ 9.16 µM); MIC (Pseudomonas aeruginosa [21]): > 32 µg/mL
2 | 4 (≈ 4.73 µM) | 16 (≈ 18.9 µM) | 3.1 (≈ 3.67 µM) | 6.3 (≈ 7.46 µM) | 16 (≈ 18.9 µM) | 16 (≈ 18.9 µM) | 6.3 (≈ 7.46 µM) | 8 (≈ 9.47 µM) | 1 (≈ 1.18 µM) | 8 (≈ 9.47 µM) | 3.1 (≈ 3.67 µM) | 16 (≈ 18.9 µM) | 6.3 (≈ 7.46 µM) | 3.1 (≈ 3.67 µM) | 8 (≈ 9.47 µM) | 1 (≈ 1.18 µM) | > 50 | 16 (≈ 18.9 µM) | 6.3 (≈ 7.46 µM) | 16 (≈ 18.9 µM) | NC[C@H]1O[C@H](O[C@H]2[C@H](OC[C@H](O)CNCCCCNC[C@@H](O)CO[C@@H]3[C@@H](O)[C@H](N)C[C@H](N)[C@H]3O[C@H]3O[C@H](CN)[C@@H](O)[C@H](O)[C@H]3N)[C@@H](O)[C@H](N)C[C@@H]2N)[C@H](N)[C@@H](O)[C@@H]1O | MIC (Pseudomonas aeruginosa [22]): 2 µg/mL (≈ 2.37 µM); MIC (Pseudomonas aeruginosa [20]): 4 µg/mL (≈ 4.73 µM); MIC (Pseudomonas aeruginosa [21]): 32 µg/mL (≈ 37.9 µM)
3 | – | – | – | – | – | – | – | – | – | – | – | – | – | – | – | – | – | – | – | – | CC(O)[C@H]1C(=O)N2C(C(=O)O)=C(SCCNC=N)C[C@H]12 (single isomer, unassigned) | Activity (Pseudomonas aeruginosa [23]): Susceptible; Activity (Pseudomonas aeruginosa [24]): Susceptible; Activity (Pseudomonas aeruginosa [25]): Susceptible; Activity (Pseudomonas aeruginosa [26]): Susceptible; Activity (Pseudomonas aeruginosa [27]): Susceptible; Activity (Pseudomonas aeruginosa [28]): Susceptible; Activity (Pseudomonas aeruginosa [29]): Susceptible; Activity (Pseudomonas aeruginosa [30]): Susceptible; Activity (Pseudomonas aeruginosa [31]): Susceptible; Activity (Pseudomonas aeruginosa [32]): Susceptible; Activity (Pseudomonas aeruginosa [33]): Susceptible; Activity (Pseudomonas aeruginosa [34]): Susceptible; Activity (Pseudomonas aeruginosa [35]): Susceptible; Activity (Pseudomonas aeruginosa [36]): Susceptible; Activity (Pseudomonas aeruginosa [37]): Susceptible; Activity (Pseudomonas aeruginosa [38]): Susceptible; Activity (Pseudomonas aeruginosa [39]): Susceptible
